What all share (assay type): functional
The test system of assay [1] is A549. As to the kind of experiment: Antiproliferative activity against human A549 cells by sulforhodamine B assay. A digest of the protocol: (§1)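 Cells in RPMI 1640 (25 mM HEPES, 2 mM L-glutamine, 10% heat-inactivated FBS, antibiotics) at 37 °C, 5% CO2. Seeded at 3–5 × 10³/well with graded concentrations, paclitaxel as assay control, for 72 h. TCA-fixed, stained with 0.04% SRB, dye dissolved in 10 mM Tris, A515 read. GI50 is the concentration halving absorbance versus untreated cells; three or more experiments.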
A general note: The SRB assay estimates cell density from bound dye.

Assay [2] relates to DU-145. Description: Antiproliferative activity against human DU145 cells by sulforhodamine B assay. A digest of the protocol: as §1
In assay [3] the test system is KB. As to the kind of experiment: Antiproliferative activity against human KB cells by sulforhodamine B assay. A digest of the protocol: as §1
A short description of assay [4]: Antiproliferative activity against multidrug-resistant P-gp expressing human KBVIN cells by sulforhodamine B assay. A digest of the protocol:
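Vincristine-resistant KB subline kept in 100 nM vincristine, then grown 7–10 days without it before testing. RPMI 1640 with 10% FBS, 37 °C, 5% CO2. 3–5 × 10³ cells/well exposed 72 h to a concentration series, paclitaxel as assay control. SRB staining after TCA fixation, A515 read. GI50 is the 50% absorbance reduction versus untreated cells; three or more experiments.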

Assay [5] can be described thus: Selectivity ratio of GI50 for human KB cells to GI50 for multidrug-resistant P-gp expressing human KBVIN cells. A digest of the protocol: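 Ratio of GI50 in parental KB to GI50 in P-gp-overexpressing KB-VIN. […] KB-VIN cells were grown 7–10 days without vincristine before the assay.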

Drawing on ChEMBL document CHEMBL3400028, “Evaluation of Aconitum diterpenoid alkaloids as antiproliferative agents” (2015), this text covers GI50 and RatioGI50 for 24 compounds.

By GI50 is commonly meant the concentration giving 50% growth inhibition. A low value points to greater sensitivity of the cells.

The structures appear in SMILES notation.

On to `C=C1[C@H]2C[C@@H]3C4N5C[C@]6(C)CCC[C@@]47[C@@H]6[C@@H]5C[C@]3([C@@H]1O)[C@H]7[C@H]2OC(=O)c1cccnc1`, for which the GI50 in assay [1], in assay [2], in assay [3] and in assay [4] was above 20 µM each time. Besides, in assay [5], the RatioGI50 was above 20.
For `C=C1[C@H]2C[C@H]3C4N5C[C@]6(C)CCC[C@]47[C@H]([C@H]2O)C3(C[C@]5(OC(=O)c2ccccc2)[C@H]67)[C@@H]1O`, the GI50 in assay [1], in assay [2], in assay [3] and in assay [4] was above 20 µM throughout. The RatioGI50 in assay [5] is listed as above 20.
In the case of `C=C1[C@H]2C[C@H]3C4N(Cc5ccccc5)C[C@]5(C)CCC[C@]46[C@H]([C@H]2O)C3(CC(=O)[C@H]56)[C@@H]1O` (stereo not given in full), the GI50 in assay [1], in assay [2], in assay [3] and in assay [4] was above 20 µM in each case. Further, in assay [5], the RatioGI50 is recorded as above 20.
For `C=C1[C@H]2C[C@@H]3C4N5C[C@]6(C)CCC[C@@]47[C@@H]6[C@@H]5C[C@]3([C@@H]1O)[C@H]7[C@H]2OC(=O)c1cccc(C(F)(F)F)c1`, the GI50 in assay [1], in assay [2], in assay [3] and in assay [4] was above 20 µM throughout. The RatioGI50 in assay [5] is listed as above 20.
Regarding `CCN1C[C@]2(C)CC[C@H](OC)[C@@]34[C@@H]5C[C@H]6[C@H](OC)[C@@H]5[C@@]5(C[C@@H]6OC)OCO[C@@]5([C@@H](OC(=O)c5cccc(C(F)(F)F)c5)[C@H]23)[C@@H]14`, the GI50 in assay [1], in assay [2], in assay [3] and in assay [4] was 10 µM throughout. Further, the RatioGI50 in assay [5] turned out to be 10.
Regarding `C=C1[C@H]2C[C@@H]3C4N5C[C@]6(C)CCC[C@@]47[C@@H]6[C@@]5(OC(=O)c4ccc(OC)c(OC)c4)C[C@]3([C@@H]1O)[C@H]7[C@H]2OC(=O)c1ccc(OC)c(OC)c1`, the GI50 in assay [1], in assay [2], in assay [3] and in assay [4] was 10 µM in each case. For the same compound, the RatioGI50 in assay [5] turned out to be 10.
As to `C=C1[C@H]2C[C@@]3(C4C[C@@H]5C6(C)CCC7O[C@H]6N(CC)C4C75[C@@H]3C[C@@H]2OC(C)=O)[C@@H]1OC(C)=O`, the GI50 in assay [1], in assay [2], in assay [3] and in assay [4] was above 20 µM each time. Further, the RatioGI50 in assay [5] is recorded as above 20.
For `C=C1[C@H]2C[C@@H]3C4N5C[C@]6(C)CCC[C@@]47[C@@H]6[C@@H]5C[C@]3([C@@H]1OC(=O)c1ccc([N+](=O)[O-])cc1)[C@H]7[C@H]2O`, the GI50 in assay [1], in assay [2], in assay [3] and in assay [4] was above 20 µM throughout. For the same compound, the RatioGI50 in assay [5] is reported as above 20.
With `CCN1C[C@]2(COC)[C@H](O)C[C@H](OC(C)=O)[C@]34C1[C@@](O)([C@@H](OC)[C@H]23)[C@@]1(O)C[C@H](OC)[C@H]2C[C@@H]4[C@@H]1[C@H]2O`, the GI50 in assay [1], in assay [2], in assay [3] and in assay [4] was above 20 µM in each case. In assay [5], the RatioGI50 was above 20.
As for `CCN1C[C@]2(COC)CC[C@H](OC)[C@]34C1C([C@H](OC)[C@H]23)[C@]1(OC(C)=O)[C@H]2[C@@H](OC(=O)c3ccccc3)[C@](O)(C[C@H]24)[C@@H](OC)[C@@H]1O` [DEOXYACONITINE], the GI50 in assay [1], in assay [2], in assay [3] and in assay [4] was above 20 µM throughout. Also, the RatioGI50 in assay [5] is reported as above 20.
Regarding `C=C1[C@H]2C[C@@H]3C4N5C[C@]6(C)CCC[C@@]47[C@@H]6[C@@H]5C[C@]3([C@@H]1OC(=O)c1ccc([N+](=O)[O-])cc1)[C@H]7[C@H]2OC(=O)c1ccc([N+](=O)[O-])cc1`, the concentration for 50% growth inhibition (GI50) in assay [1] was 6.9 µM; in assay [2], 1 µM; in assay [3] it was 5.3 µM; in assay [4], 5.5 µM. For the same compound, in assay [5], the RatioGI50 turned out to be 0.96.
Taken in the same sequence, the figures for `CCN1C[C@]2(COC)CC[C@H](O)[C@]34C1[C@@](O)([C@@H](OC)[C@H]23)[C@@]1(O)C[C@H](OC)[C@H]2C[C@@H]4[C@@H]1[C@H]2OC(C)=O` were above 20 µM, above 20 µM, above 20 µM, above 20 µM and above 20.
Taken in the same sequence, the figures for `C=C1[C@H]2C[C@H]3C4N5C[C@]6(C)CCC[C@]47[C@H]([C@H]2O)C3(CC5[C@H]67)[C@@H]1O` [KOBUSINE] were above 20 µM, above 20 µM, above 20 µM, above 20 µM and above 20.
Consider `C=C1[C@H]2C[C@@]3(C4C[C@@H]5C6(C)CCC7O[C@H]6N(CC)C4C75[C@@H]3C[C@@H]2O)[C@@H]1O`, for which the GI50 in assay [1], in assay [2], in assay [3] and in assay [4] was above 20 µM throughout. For the same compound, in assay [5], the RatioGI50 is above 20.
As to `C=C1[C@@H](OC(C)=O)[C@]23C[C@@H]1[C@@H](OC(C)=O)C[C@H]2[C@@]12C4C3C[C@@H]1[C@@](C)(CC[C@H]2OC(C)=O)CN4CC`, the GI50 in assay [1], in assay [2], in assay [3] and in assay [4] was above 20 µM each time. In assay [5], the RatioGI50 is listed as above 20.
For `C=C1[C@H]2C[C@@H]3C4N5C[C@]6(C)CCC[C@@]47[C@@H]6[C@@]5(O)C[C@]3([C@@H]1OC(=O)/C=C/c1ccccc1)[C@H]7[C@H]2O`, the GI50 in assay [1], in assay [2], in assay [3] and in assay [4] was above 20 µM throughout. Further, in assay [5], the RatioGI50 was above 20.
Regarding `C=C1[C@H]2C[C@@H]3C4N5C[C@]6(C)CCC[C@@]47[C@@H]6[C@@H]5C[C@]3([C@@H]1OC(C)=O)[C@H]7[C@H]2OC(C)=O`, the GI50 in assay [1], in assay [2], in assay [3] and in assay [4] was above 20 µM in each case. In addition, the RatioGI50 in assay [5] is listed as above 20.
With `CCN1C[C@]2(COC)CC[C@H](O)[C@]34C1[C@@](O)([C@@H](OC)[C@H]23)[C@@]1(O)C[C@H](OC)[C@H]2C[C@@H]4[C@@H]1[C@H]2OC` [DELSOLINE], the GI50 in assay [1], in assay [2], in assay [3] and in assay [4] was above 20 µM throughout. Also, the RatioGI50 in assay [5] is given as above 20.
As for `C=C1[C@H]2C[C@@H]3C4N5C[C@]6(C)CCC[C@@]47[C@@H]6[C@@]5(O)C[C@]3([C@@H]1O)[C@H]7[C@H]2OC(=O)C(C)(C)C`, the GI50 in assay [1], in assay [2], in assay [3] and in assay [4] was above 20 µM each time. In assay [5], the RatioGI50 is above 20.
Take `COC[C@]12CN(C)C3[C@@H]4[C@H](OC)[C@H]1[C@@]3([C@@H](OC)C[C@H]2OC(C)=O)[C@@H]1C[C@@]2(O)[C@H](OC(=O)c3ccccc3)[C@@H]1[C@]4(OC(C)=O)[C@@H](O)[C@@H]2OC`: the 50% growth inhibitory concentration (GI50) in assay [1], in assay [2], in assay [3] and in assay [4] was above 20 µM throughout. Further, the RatioGI50 in assay [5] is reported as above 20.
Take `C=C1[C@H]2C[C@@H]3C4N5C[C@]6(C)CCC[C@@]47[C@@H]6[C@@H]5C[C@]3([C@@H]1O)[C@H]7[C@H]2OC(=O)c1ccccc1`: the GI50 in assay [1], in assay [2], in assay [3] and in assay [4] was above 20 µM throughout. The RatioGI50 in assay [5] is above 20.
For the compound `C=C1[C@H]2C[C@@H]3C4N5C[C@]6(C)CCC[C@@]47[C@@H]6[C@@]5(O)C[C@]3([C@@H]1OC(=O)c1cccnc1)[C@H]7[C@H]2O`, the GI50 in assay [1], in assay [2], in assay [3] and in assay [4] was above 20 µM in each case. In assay [5], the RatioGI50 is above 20.
`C=C1[C@H]2C[C@@H]3C4N(C(=O)/C=C/c5ccccc5)C[C@]5(C)CCC[C@@]46[C@@H]5C(=O)C[C@]3([C@@H]1O)[C@H]6[C@H]2O` (stereo not given in full): the GI50 in assay [1], in assay [2], in assay [3] and in assay [4] was above 20 µM throughout. Also, the RatioGI50 in assay [5] is above 20.
As to `CO[C@H]1[C@@H]2C[C@@H]3[C@H]1[C@](O)(C[C@@H]2OC)[C@@]1(O)C2NC(=O)[C@]4(COC(=O)c5ccccc5N)CC[C@H](OC)[C@@]23[C@@H]4[C@@H]1OC`, the 50% growth inhibitory concentration (GI50) in assay [1], in assay [2], in assay [3] and in assay [4] was above 20 µM in each case. Also, the RatioGI50 in assay [5] is reported as above 20.
